Consider 54 molecules from ChEMBL document CHEMBL3098082, “Design, synthesis, molecular docking and 3D-QSAR studies of potent inhibitors of enoyl-acyl carrier protein reductase as potential antimycobacterial agents” (Eur J Med Chem, 2014).

In test [1] the test system is Mycobacterium tuberculosis. The experiment in a line: Antimycobacterial activity against Mycobacterium tuberculosis H37Rv after 5 days by microplate alamar blue assay. It is filed as functional. The conditions noted are these: for MIC: Mycobacterium tuberculosis, H37Rv, 120 h. Put shortly:
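M. tuberculosis H37Rv in Middlebrook 7H9 broth; compounds serially diluted on plate at 0.2–100 […] (so in the source); isoniazid reference. Incubated 37 C, 5 days, then 1:1 alamar blue/10% Tween 80 added, further 24 h. Blue = no growth, pink = growth; MIC = lowest concentration preventing blue-to-pink change.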
In general terms: Alamar Blue is a resazurin reagent that responds to reducing activity.

Another test has as its system A549. The experiment in a line: Cytotoxicity against human A549 cells by MTT assay. It is filed as cell-based.
Another test has as its system Vero. Nature of the test: Cytotoxicity against african green monkey Vero cells by MTT assay. In kind it is cell-based. The conditions noted are these: Chlorocebus sabaeus. Background: Tetrazolium assays rely on reduction of a dye to a coloured formazan, in cell work by metabolically active cells.

Converted amounts (≈) assume the structure as drawn. Some results are limits rather than exact numbers.

For the molecule `C/C(=N\NC(N)=S)c1ccc(-n2cccc2)cc1`, in test [1], the “-logMIC” value came to 4.301 and the MIC (as a rule, the lowest concentration that inhibits growth of the organism) was 50 µg/mL (≈ 194 µM).
In the case of `C/C(=N\NC(N)=O)c1ccc(-n2cccc2)cc1`, in test [1], the “-logMIC” value amounted to 4 and the minimal inhibitory concentration (MIC) stood at 100 µg/mL (≈ 413 µM).
Taken in the same sequence, the figures for `C/C(=N\NC(=O)c1ccncc1)c1ccc(-n2c(C)ccc2C)cc1` were 4 and 100 µg/mL (≈ 301 µM).
Taken in the same sequence, the figures for `C/C(=N\NC(=O)c1cccnc1)c1ccc(-n2c(C)ccc2C)cc1` were 4 and 100 µg/mL (≈ 301 µM).
In the same order, the values of `C/C(=N\NC(=O)c1ccc(-n2cccc2)cc1)c1ccc(-n2c(C)ccc2C)cc1` are 4.301 and 50 µg/mL (≈ 126 µM).
As for `C/C(=N\NC(=O)c1ccc(-n2c(C)ccc2C)cc1)c1ccc(-n2c(C)ccc2C)cc1`, in test [1], the “-logMIC” value is on record as 4.602 and 25 µg/mL (≈ 58.9 µM) was the least that counted as inhibitory (MIC).
As to `C/C(=N\NC(=O)c1ccccc1)c1ccc(-n2c(C)ccc2C)cc1`, in test [1], the “-logMIC” value was found to be 4.602 and 25 µg/mL (≈ 75.4 µM) was the least that counted as inhibitory (MIC).
In the same order, the values of `C/C(=N\NC(=O)c1ccc(C)cc1)c1ccc(-n2c(C)ccc2C)cc1` are 4.602 and 25 µg/mL (≈ 72.4 µM).
In the same order, the values of `C/C(=N\NC(=O)c1ccc(Cl)cc1)c1ccc(-n2c(C)ccc2C)cc1` are 4.602 and 25 µg/mL (≈ 68.3 µM).
On to `C/C(=N\NC(=O)c1ccc(Br)cc1)c1ccc(-n2c(C)ccc2C)cc1`, for which, in test [1], the “-logMIC” value came to 4.602 and the MIC is 25 µg/mL (≈ 60.9 µM).
In the same order, the values of `C/C(=N\NC(=O)c1ccccc1Cl)c1ccc(-n2c(C)ccc2C)cc1` are 4.903 and 12.5 µg/mL (≈ 34.2 µM).
For `C/C(=N\NC(=O)c1ccc(O)cc1)c1ccc(-n2c(C)ccc2C)cc1`, in test [1], the “-logMIC” value was 4.602 and the MIC is 25 µg/mL (≈ 72 µM).
As for `C/C(=N\NC(=O)COc1ccccc1)c1ccc(-n2c(C)ccc2C)cc1`, in test [1], the “-logMIC” value is reported as 6.097 and the MIC came out at 0.8 µg/mL (≈ 2.21 µM).
With `C/C(=N\NC(=O)COc1ccc(C)cc1)c1ccc(-n2c(C)ccc2C)cc1`, in test [1], the “-logMIC” value was found to be 5.505 and inhibition of growth (MIC) required 3.12 µg/mL (≈ 8.32 µM).
On to `C/C(=N\NC(=O)COc1ccc(Cl)cc1)c1ccc(-n2c(C)ccc2C)cc1`, for which, in test [1], the “-logMIC” value stood at 5.505 and the minimal inhibitory concentration (MIC) came to 3.12 µg/mL (≈ 7.89 µM).
Taken in the same sequence, the figures for `C/C(=N\NC(=O)COc1ccc(Br)cc1)c1ccc(-n2c(C)ccc2C)cc1` were 5.204 and 6.25 µg/mL (≈ 14.2 µM).
In the same order, the values of `C/C(=N\NC(=O)COc1ccccc1Cl)c1ccc(-n2c(C)ccc2C)cc1` are 4.301 and 50 µg/mL (≈ 126 µM).
Taken in the same sequence, the figures for `C/C(=N\NC(=O)COc1ccc(O)cc1)c1ccc(-n2c(C)ccc2C)cc1` were 4.602 and 25 µg/mL (≈ 66.2 µM).
Regarding `C/C(=N\NC(=O)COc1c(Cl)cc(Cl)cc1Cl)c1ccc(-n2c(C)ccc2C)cc1`, in test [1], the “-logMIC” value is 4.903 and the MIC amounted to 12.5 µg/mL (≈ 26.9 µM).
As to `C/C(=N\NC(=O)COc1cccc2ccccc12)c1ccc(-n2c(C)ccc2C)cc1`, the “-logMIC” value in test [1] came to 6.699. Also, the MIC in test [1] was found to be 0.2 µg/mL (≈ 0.486 µM). In addition, the IC50 – broadly, the point on the concentration scale where inhibition reaches its midpoint – turned out to be 269 µM in the test with A549 and 277 µM in the test with Vero.
In the same order, the values of `C/C(=N\NC(=O)COc1ccc2ccccc2c1)c1ccc(-n2c(C)ccc2C)cc1` are 6.699, 0.2 µg/mL (≈ 0.486 µM), 260 µM and 255 µM.
In the same order, the values of `C/C(=N\NS(=O)(=O)c1ccc(C)cc1)c1ccc(-n2c(C)ccc2C)cc1` are 6.398, 0.4 µg/mL (≈ 1.05 µM), 277 µM and 279 µM.
For `CC(=O)Nc1ccc(S(=O)(=O)N/N=C(\C)c2ccc(-n3c(C)ccc3C)cc2)cc1`, in test [1], the “-logMIC” value is reported as 6.097 and the MIC was 0.8 µg/mL (≈ 1.88 µM).
Taken in the same sequence, the figures for `C/C(=N\NS(=O)(=O)c1ccc(N)cc1)c1ccc(-n2c(C)ccc2C)cc1` were 4.903 and 12.5 µg/mL (≈ 32.7 µM).
Taken in the same sequence, the figures for `C/C(=N\Nc1ccccc1)c1ccc(-n2c(C)ccc2C)cc1` were 4.602 and 25 µg/mL (≈ 82.4 µM).
On to `C/C(=N\Nc1ccc([N+](=O)[O-])cc1[N+](=O)[O-])c1ccc(-n2c(C)ccc2C)cc1`, for which, in test [1], the “-logMIC” value came out at 4.903 and the MIC is 12.5 µg/mL (≈ 31.8 µM).
For the molecule `C/C(=N\NC(N)=S)c1ccc(-n2c(C)ccc2C)cc1`, in test [1], the “-logMIC” value turned out to be 4.301 and the lowest concentration to inhibit growth (MIC) was 50 µg/mL (≈ 175 µM).
Taken in the same sequence, the figures for `C/C(=N\NC(N)=O)c1ccc(-n2c(C)ccc2C)cc1` were 4.301 and 50 µg/mL (≈ 185 µM).
In the same order, the values of `C/C(=N\NC(=O)c1ccncc1)c1ccc(-n2cccc2)cc1` are 4.301 and 50 µg/mL (≈ 164 µM).
Taken in the same sequence, the figures for `C/C(=N\NC(=O)c1cccnc1)c1ccc(-n2cccc2)cc1` were 4.301 and 50 µg/mL (≈ 164 µM).
As for `C/C(=N\NC(=O)c1ccc(-n2cccc2)cc1)c1ccc(-n2cccc2)cc1`, in test [1], the “-logMIC” value was 4.903 and the MIC was 12.5 µg/mL (≈ 33.9 µM).
Taken in the same sequence, the figures for `C/C(=N\NC(=O)c1ccc(-n2c(C)ccc2C)cc1)c1ccc(-n2cccc2)cc1` were 4.602 and 25 µg/mL (≈ 63.1 µM).
In the same order, the values of `C/C(=N\NC(=O)c1ccccc1)c1ccc(-n2cccc2)cc1` are 4.301 and 50 µg/mL (≈ 165 µM).
In the same order, the values of `C/C(=N\NC(=O)c1ccc(C)cc1)c1ccc(-n2cccc2)cc1` are 4.301 and 50 µg/mL (≈ 158 µM).
Consider `C/C(=N\NC(=O)c1ccc(Cl)cc1)c1ccc(-n2cccc2)cc1`, for which, in test [1], the “-logMIC” value came to 4.301 and the MIC was 50 µg/mL (≈ 148 µM).
In the same order, the values of `C/C(=N\NC(=O)c1ccc(Br)cc1)c1ccc(-n2cccc2)cc1` are 4.301 and 50 µg/mL (≈ 131 µM).
Taken in the same sequence, the figures for `C/C(=N\NC(=O)c1ccccc1Cl)c1ccc(-n2cccc2)cc1` were 4.602 and 25 µg/mL (≈ 74 µM).
In the case of `C/C(=N\NC(=O)c1ccc(O)cc1)c1ccc(-n2cccc2)cc1`, in test [1], the “-logMIC” value is 4.903 and the MIC stood at 12.5 µg/mL (≈ 39.1 µM).
Taken in the same sequence, the figures for `C/C(=N\NC(=O)COc1ccccc1)c1ccc(-n2cccc2)cc1` were 4.903 and 12.5 µg/mL (≈ 37.5 µM).
In the same order, the values of `C/C(=N\NC(=O)COc1ccc(C)cc1)c1ccc(-n2cccc2)cc1` are 4.903 and 12.5 µg/mL (≈ 36 µM).
In the same order, the values of `C/C(=N\NC(=O)COc1ccc(Cl)cc1)c1ccc(-n2cccc2)cc1` are 4.903 and 12.5 µg/mL (≈ 34 µM).
Consider `C/C(=N\NC(=O)COc1ccc(Br)cc1)c1ccc(-n2cccc2)cc1`, for which, in test [1], the “-logMIC” value is recorded as 4.301 and inhibition of growth (MIC) required 50 µg/mL (≈ 121 µM).
For `C/C(=N\NC(=O)COc1ccccc1Cl)c1ccc(-n2cccc2)cc1`, in test [1], the “-logMIC” value is on record as 4.602 and 25 µg/mL (≈ 68 µM) was the least that counted as inhibitory (MIC).
Taken in the same sequence, the figures for `C/C(=N\NC(=O)COc1ccc(O)cc1)c1ccc(-n2cccc2)cc1` were 4.602 and 25 µg/mL (≈ 71.6 µM).
In the same order, the values of `C/C(=N\NC(=O)COc1c(Cl)cc(Cl)cc1Cl)c1ccc(-n2cccc2)cc1` are 4.301 and 50 µg/mL (≈ 114 µM).
On to `C/C(=N\NC(=O)COc1cccc2ccccc12)c1ccc(-n2cccc2)cc1`, for which, in test [1], the “-logMIC” value came out at 6.398. This molecule showed a minimal inhibitory concentration (MIC) in test [1] of 0.4 µg/mL (≈ 1.04 µM). The IC50 in the test on A549 turned out to be 243 µM; in the test on Vero, 240 µM.
As to `C/C(=N\NC(=O)COc1ccc2ccccc2c1)c1ccc(-n2cccc2)cc1`, in test [1], the “-logMIC” value was determined as 6.699 and inhibition of growth (MIC) required 0.2 µg/mL (≈ 0.522 µM). The molecule also yielded an IC50 in the test with A549 of 247 µM. This molecule also displayed an IC50 in the test with Vero of 249 µM.
For `C/C(=N\NS(=O)(=O)c1ccc(C)cc1)c1ccc(-n2cccc2)cc1`, in test [1], the “-logMIC” value turned out to be 6.097 and the MIC worked out at 0.8 µg/mL (≈ 2.26 µM).
`CC(=O)Nc1ccc(S(=O)(=O)N/N=C(\C)c2ccc(-n3cccc3)cc2)cc1`: in test [1], the “-logMIC” value worked out at 6.699. Besides, the MIC in test [1] came out at 0.2 µg/mL (≈ 0.504 µM). In addition, the IC50 with A549 was 257 µM; in the test with Vero, 263 µM.
As for `C/C(=N\NS(=O)(=O)c1ccc(N)cc1)c1ccc(-n2cccc2)cc1`, in test [1], the “-logMIC” value was 5.204 and 6.25 µg/mL (≈ 17.6 µM) was the least that counted as inhibitory (MIC).
In the same order, the values of `C/C(=N\Nc1ccccc1)c1ccc(-n2cccc2)cc1` are 4.903 and 12.5 µg/mL (≈ 45.4 µM).
Taken in the same sequence, the figures for `C/C(=N\Nc1ccc([N+](=O)[O-])cc1[N+](=O)[O-])c1ccc(-n2cccc2)cc1` were 4.903 and 12.5 µg/mL (≈ 34.2 µM).
In turn, `NNC(=O)c1ccncc1` [ISONIAZID] registered an MIC in test [1] of 0.25 µg/mL (≈ 1.82 µM). Also, the IC50 in the test with A549 and in the test with Vero was greater than 450 µM in each case.
Consider `Oc1cc(Cl)ccc1Oc1ccc(Cl)cc1Cl` [TRICLOSAN], for which, in test [1], inhibition of growth (MIC) required 10 µg/mL (≈ 34.5 µM).
